Measurements reported in ChEMBL document CHEMBL3091393, “Antioxidant activities of 5-hydroxyoxindole and its 3-hydroxy-3-phenacyl derivatives: the suppression of lipid peroxidation and intracellular oxidative stress” (Bioorg Med Chem, 2013).
The source made the active and inactive calls. The calls are words filed in the database; no cut-off is given here.

test system: HL-60; experiment: Cytotoxicity against human HL60 cells assessed as reduction of cell viability at 100 uM after 24 hrs by trypan blue dye exclusion test; assay type: cell-based; details: hl-60, 24 h
In short: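 HL60 cells at 1.0 × 10⁶/well exposed to compound (100 μM, 1% DMSO final) for 24 h at 37 °C, 5% CO2. Cells pelleted and resuspended in PBS(−). Viable cells counted by trypan blue exclusion on an automated counter.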

| Structure (SMILES) | Activity |
| --- | --- |
| N#Cc1ccc(C(=O)CC2(O)C(=O)Nc3ccc(O)cc32)cc1 (stereo not given) | Toxic |
| Cc1ccc(C(=O)CC2(O)C(=O)Nc3ccc(O)cc32)cc1 (stereo not given) | Non-toxic |
| COc1ccc(C(=O)CC2(O)C(=O)Nc3ccc(O)cc32)cc1 (stereo not given) | Non-toxic |
| O=C(CC1(O)C(=O)Nc2ccc(O)cc21)c1ccccc1 (stereo not given) | Non-toxic |
| O=C(CC1(O)C(=O)Nc2ccc(O)cc21)c1ccc(Cl)cc1 (stereo not given) | Toxic |
| O=C(CC1(O)C(=O)Nc2ccc(O)cc21)c1ccc(F)cc1 (stereo not given) | Toxic |
| CC(=O)CC1(O)C(=O)Nc2ccc(O)cc21 (stereo not given) | Non-toxic |
| O=C1Cc2cc(O)ccc2N1 | Non-toxic |
| O=C(CC1(O)C(=O)Nc2ccc(O)cc21)c1ccc(Br)cc1 (stereo not given) | Toxic |

test system: Radical scavenging activity; experiment: Antioxidant activity assessed as DPPH free radical scavenging activity by spectroscopic analysis; assay type: functional; details: not given

| Structure (SMILES) | Activity [×10³ /M/s] |
| --- | --- |
| N#Cc1ccc(C(=O)CC2(O)C(=O)Nc3ccc(O)cc32)cc1 (stereo not given) | 1.7 |
| Cc1ccc(C(=O)CC2(O)C(=O)Nc3ccc(O)cc32)cc1 (stereo not given) | 1.8 |
| COc1ccc(C(=O)CC2(O)C(=O)Nc3ccc(O)cc32)cc1 (stereo not given) | 1.5 |
| O=C(CC1(O)C(=O)Nc2ccc(O)cc21)c1ccccc1 (stereo not given) | 1.9 |
| O=C(CC1(O)C(=O)Nc2ccc(O)cc21)c1ccc(Cl)cc1 (stereo not given) | 2.4 |
| O=C(CC1(O)C(=O)Nc2ccc(O)cc21)c1ccc(F)cc1 (stereo not given) | 1.5 |
| CC(=O)CC1(O)C(=O)Nc2ccc(O)cc21 (stereo not given) | 0.74 |
| O=C(CC1(O)C(=O)Nc2ccc(O)cc21)c1ccc([N+](=O)[O-])cc1 (stereo not given) | 2.5 |
| O=C(CC1(O)C(=O)Nc2ccc(O)cc21)c1ccc(C(F)(F)F)cc1 (stereo not given) | 1.6 |
| O=C(CC1(O)C(=O)Nc2ccc(O)cc21)c1ccc(I)cc1 (stereo not given) | 2.2 |
| O=C1Cc2cc(O)ccc2N1 | 9.2 |
| O=C(CC1(O)C(=O)Nc2ccc(O)cc21)c1ccc(Br)cc1 (stereo not given) | 1.2 |
| Oc1nc(O)c2nc(O)[nH]c2n1 [URIC ACID] | 0.63 |

test system: Liver microsome; experiment: Antioxidant activity against tert-butylhydroperoxide-induced lipid peroxidation in rat liver microsomes after 20 mins by TBARS method; assay type: functional; details: not given
In short: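 Kept on ice, then peroxidation started with tert-butylhydroperoxide (1 mM) and run 37 °C, 20 min. Stopped with BHT, then TCA/TBA at 85 °C for 20 min. TBARS read as A535−A600. IC50 is the mean of 3 independent trials.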

| Structure (SMILES) | IC50 [µM] |
| --- | --- |
| N#Cc1ccc(C(=O)CC2(O)C(=O)Nc3ccc(O)cc32)cc1 (stereo not given) | 150 |
| Cc1ccc(C(=O)CC2(O)C(=O)Nc3ccc(O)cc32)cc1 (stereo not given) | 160 |
| COc1ccc(C(=O)CC2(O)C(=O)Nc3ccc(O)cc32)cc1 (stereo not given) | 225 |
| O=C(CC1(O)C(=O)Nc2ccc(O)cc21)c1ccccc1 (stereo not given) | 240 |
| O=C(CC1(O)C(=O)Nc2ccc(O)cc21)c1ccc(Cl)cc1 (stereo not given) | 120 |
| O=C(CC1(O)C(=O)Nc2ccc(O)cc21)c1ccc(F)cc1 (stereo not given) | 95 |
| CC(=O)CC1(O)C(=O)Nc2ccc(O)cc21 (stereo not given) | > 300 |
| O=C(CC1(O)C(=O)Nc2ccc(O)cc21)c1ccc([N+](=O)[O-])cc1 (stereo not given) | 40 |
| O=C(CC1(O)C(=O)Nc2ccc(O)cc21)c1ccc(C(F)(F)F)cc1 (stereo not given) | 80 |
| O=C(CC1(O)C(=O)Nc2ccc(O)cc21)c1ccc(I)cc1 (stereo not given) | 55 |
| O=C1Cc2cc(O)ccc2N1 | 300 |
| O=C(CC1(O)C(=O)Nc2ccc(O)cc21)c1ccc(Br)cc1 (stereo not given) | 75 |
| Oc1nc(O)c2nc(O)[nH]c2n1 [URIC ACID] | > 300 |

test system: not listed separately; experiment: Octanol-water partition coefficient, logKOW of the compound; assay type: physicochemical; details: read-out: log KOW

| Structure (SMILES) | logP |
| --- | --- |
| N#Cc1ccc(C(=O)CC2(O)C(=O)Nc3ccc(O)cc32)cc1 (stereo not given) | 1.91 |
| Cc1ccc(C(=O)CC2(O)C(=O)Nc3ccc(O)cc32)cc1 (stereo not given) | 2.2 |
| COc1ccc(C(=O)CC2(O)C(=O)Nc3ccc(O)cc32)cc1 (stereo not given) | 1.74 |
| O=C(CC1(O)C(=O)Nc2ccc(O)cc21)c1ccccc1 (stereo not given) | 1.07 |
| O=C(CC1(O)C(=O)Nc2ccc(O)cc21)c1ccc(Cl)cc1 (stereo not given) | 2.45 |
| O=C(CC1(O)C(=O)Nc2ccc(O)cc21)c1ccc(F)cc1 (stereo not given) | 1.93 |
| CC(=O)CC1(O)C(=O)Nc2ccc(O)cc21 (stereo not given) | 0.44 |
| O=C(CC1(O)C(=O)Nc2ccc(O)cc21)c1ccc([N+](=O)[O-])cc1 (stereo not given) | 1.85 |
| O=C(CC1(O)C(=O)Nc2ccc(O)cc21)c1ccc(C(F)(F)F)cc1 (stereo not given) | 2.89 |
| O=C(CC1(O)C(=O)Nc2ccc(O)cc21)c1ccc(I)cc1 (stereo not given) | 2.81 |
| O=C1Cc2cc(O)ccc2N1 | 0.7 |
| O=C(CC1(O)C(=O)Nc2ccc(O)cc21)c1ccc(Br)cc1 (stereo not given) | 2.55 |

test system: HL-60; experiment: Antioxidant activity in human HL60 cells assessed as reduction of H2O2-induced intracellular oxidative stress at 10 uM after 1 hr using DCFH-DA by FACS analysis; assay type: functional, cell-based; details: not given
In short: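 HL60 cells (RPMI-1640, 5% heat-inactivated FBS, 37 °C, 5% CO2) at 1.0 × 10⁶/well loaded with DCFH-DA (10 μM, 15 min), washed, then pretreated 1 h with compound (10 μM, 1% DMSO final). H2O2 (200 μM) added for 1 h; water for controls. Fluorescence (ex 488/em 530 nm) measured by flow cytometry on about 10,000 cells per sample.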

| Structure (SMILES) | Activity |
| --- | --- |
| N#Cc1ccc(C(=O)CC2(O)C(=O)Nc3ccc(O)cc32)cc1 (stereo not given) | Active |
| Cc1ccc(C(=O)CC2(O)C(=O)Nc3ccc(O)cc32)cc1 (stereo not given) | Active |
| COc1ccc(C(=O)CC2(O)C(=O)Nc3ccc(O)cc32)cc1 (stereo not given) | Active |
| O=C(CC1(O)C(=O)Nc2ccc(O)cc21)c1ccccc1 (stereo not given) | Active |
| O=C(CC1(O)C(=O)Nc2ccc(O)cc21)c1ccc(Cl)cc1 (stereo not given) | Active |
| O=C(CC1(O)C(=O)Nc2ccc(O)cc21)c1ccc(F)cc1 (stereo not given) | Active |
| CC(=O)CC1(O)C(=O)Nc2ccc(O)cc21 (stereo not given) | inactive |
| O=C(CC1(O)C(=O)Nc2ccc(O)cc21)c1ccc([N+](=O)[O-])cc1 (stereo not given) | Active |
| O=C(CC1(O)C(=O)Nc2ccc(O)cc21)c1ccc(C(F)(F)F)cc1 (stereo not given) | Active |
| O=C(CC1(O)C(=O)Nc2ccc(O)cc21)c1ccc(I)cc1 (stereo not given) | Active |
| O=C1Cc2cc(O)ccc2N1 | Active |
| O=C(CC1(O)C(=O)Nc2ccc(O)cc21)c1ccc(Br)cc1 (stereo not given) | Active |
| Oc1nc(O)c2nc(O)[nH]c2n1 [URIC ACID] | inactive |
